The term IC50 denotes the midpoint of a concentration-inhibition curve.

The record followed here is ChEMBL document CHEMBL4665656, “Toxicity, bioactivity, release of HS in vivo and pharmaco-kinetics of HS-donors with thiophosphamide structure” (Eur J Med Chem, 2019).

A short description of test [1]: Induction of H2S generation assessed as half life at 150 uM incubated at 37 degC and pH 8 by fluorescence spectrophotometry. It is filed as functional. Put shortly:
(§1)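 Donor at 150 µM final, mixed with 200 µM sulfonyl-azide fluorescent probe in buffer/acetonitrile (1:9) at set pH. Cuvette held in a water bath at 22 °C or 37 °C, with fluorescence read three times at intervals. H2S was quantified from a Na2S standard curve (0–200 µM, probe 200 µM).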

Test [2] is described as follows: Induction of H2S generation assessed as Cmax Induction of H2S generation assessed as Cmax at 150 uM incubated at 37 degC and pH 7.4 by fluorescence spectrophotometry. Format: functional. Put shortly: as §1
For a further test, the system named is MCF7. Description: Cytotoxicity in human MCF-7 cells assessed as growth inhibition incubated for 24 hrs by MTT assay. It is filed as functional, cell-based. The settings on record: MCF7, 24 h. Put shortly: (§2)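 Cells were grown in RPMI 1640 with 10% FBS at 37 °C and 10% CO2, seeded at 6×10^3 cells/well. Exposure was 24 h, with viability by MTT, in triplicate cultures. IC50 was reported as mean ± SD.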
For orientation: Tetrazolium dyes change colour on reduction, which living cells bring about.

Test [3] in a line: Induction of H2S generation assessed as half life at 150 uM incubated at 37 degC and pH 5 by fluorescence spectrophotometry. It is filed as functional. The gist of the method: as §1
In a further test the test system is HT-29. Description: Cytotoxicity in human HT-29 cells assessed as growth inhibition incubated for 24 hrs by MTT assay. The settings on record: HT-29, 24 h. Format: functional, cell-based. The gist of the method: as §2
Another test deals with WI-38. Put plainly: Cytotoxicity in human W138 cells assessed as growth inhibition incubated for 24 hrs by MTT assay. It is filed as cell-based. The settings on record: WI-38, 24 h. The gist of the method:
as §2

In a further test the test system is HepG2. Description: Cytotoxicity in human HePG2 cells assessed as growth inhibition incubated for 24 hrs by MTT assay. It is filed as functional, cell-based. The settings on record: HepG2, 24 h. The gist of the method:
as §2

The nature of test [4]: Induction of H2S generation assessed as half life at 150 uM incubated at 22 degC and pH 1.2 by fluorescence spectrophotometry. It is filed as functional. The gist of the method:
as §1

A short description of test [5]: Induction of H2S generation assessed as half life at 150 uM incubated at 22 degC and pH 8 by fluorescence spectrophotometry. Format: functional. Put shortly: as §1
The test system of another test is HeLa. Description: Cytotoxicity in human HeLa cells assessed as growth inhibition incubated for 24 hrs by MTT assay. It is filed as functional, cell-based. The gist of the method:
as §2

Test [6] can be described thus: Induction of H2S generation assessed as Cmax at 150 uM incubated at 22 degC and pH 5 by fluorescence spectrophotometry. It is filed as functional. Put shortly: as §1
Test [7] is described as follows: Induction of H2S generation assessed as Cmax at 150 uM incubated at 22 degC and pH 1.2 by fluorescence spectrophotometry. It is filed as functional. Put shortly:
as §1

Test [8] in a line: Induction of H2S generation assessed as half life at 150 uM incubated at 22 degC and pH 5 by fluorescence spectrophotometry. It is filed as functional. Put shortly:
as §1

Test [9] can be described thus: Induction of H2S generation assessed as half life at 150 uM incubated at 37 degC and pH 1.2 by fluorescence spectrophotometry. It is filed as functional. Put shortly: as §1
Test [10] is described as follows: Induction of H2S generation assessed as Cmax at 150 uM incubated at 37 degC and pH 5 by fluorescence spectrophotometry. Format: functional. Put shortly: as §1
A short description of test [11]: Induction of H2S generation assessed as half life at 150 uM incubated at 37 degC and pH 7.4 by fluorescence spectrophotometry. It is filed as functional. The gist of the method:
as §1

The subject of another test is A549. Description: Cytotoxicity in human A549 cells assessed as growth inhibition incubated for 24 hrs by MTT assay. Format: functional, cell-based. The settings on record: A549, 24 h. Put shortly: as §2
Test [12] can be described thus: Induction of H2S generation assessed as Cmax at 150 uM incubated at 37 degC and pH 1.2 by fluorescence spectrophotometry. It is filed as functional. The gist of the method:
as §1

A short description of test [13]: Induction of H2S generation assessed as Cmax Induction of H2S generation assessed as Cmax at 150 uM incubated at 37 degC and pH 8 by fluorescence spectrophotometry. Format: functional. The gist of the method: as §1
Test [14] in a line: Induction of H2S generation assessed as half life at 150 uM incubated at 22 degC and pH 7.4 by fluorescence spectrophotometry. Format: functional. The gist of the method: as §1
The nature of test [15]: Induction of H2S generation assessed as Cmax at 150 uM incubated at 22 degC and pH 7.4 by fluorescence spectrophotometry. It is filed as functional. The gist of the method: as §1
A short description of test [16]: Induction of H2S generation assessed as Cmax at 150 uM incubated at 22 degC and pH 8 by fluorescence spectrophotometry. It is filed as functional. Put shortly: as §1

For `S=P1(c2ccccc2)NCCN1`, the T1/2 in test [1] was found to be 31.6 min; in test [3], 32.9 min; in test [4], 32.5 min; in test [5], 30 min; in test [8], 31.1 min; in test [9], 31.2 min. The T1/2 in test [11] came to 31.1 min; in [14], 30.9 min. The Cmax stood at 29.9 µM in [2]; 28.4 µM in test [6]; 28.5 µM in test [7]; 35.4 µM in test [10]; 35.7 µM in test [12]; 34.8 µM in [13]. Further, the results for the Cmax in test [15] and in test [16] were 28.4 µM and 28.3 µM, respectively. For the same molecule, the IC50 in the test with MCF7 amounted to 713 µM; with HT-29, 780 µM; in the test on WI-38, 958 µM; in the test with HepG2, 657 µM; in the test with HeLa it was 968 µM; with A549 it was 641 µM.

As for `CC(C)[C@H](NP(O)(=S)c1ccccc1)C(=O)O` (stereo not given in full), the T1/2 in test [1] is 3.62 min; in [3], 2.25 min; in [4] it was 2.13 min; in test [5], 4.42 min; in test [8], 2.42 min; in test [9] it was 1.55 min. In addition, the T1/2 stood at 2.84 min in [11] and 3.11 min in test [14]. Besides, the Cmax was found to be 125 µM in [2]; 122 µM in [6]; 121 µM in test [7]; 126 µM in test [10]; 125 µM in test [12]; 124 µM in [13]. The Cmax in [15] and in test [16] was 122 µM each time. The IC50 in the test with MCF7 came to 542 µM; in the test on HT-29, 602 µM; in the test on WI-38 it was 546 µM; in the test on HepG2, 690 µM; in the test on HeLa, 809 µM; in the test on A549, 294 µM.

Take `C[C@H](NP(O)(=S)c1ccccc1)C(=O)O` (stereo not given in full): the T1/2 is 3.4 min in test [1]; 2.23 min in test [3]; 2.36 min in test [4]; 4.33 min in test [5]; 3.32 min in test [8]; 1.67 min in [9]. Moreover, the results for the T1/2 in test [11] and in test [14] were 2.75 min and 3.72 min, respectively. In addition, the Cmax was determined as 108 µM in [2]; 103 µM in test [6]; 104 µM in test [7]; 106 µM in test [10]; 110 µM in test [12]; 106 µM in test [13]. For the same molecule, the Cmax was 102 µM in [15] and 103 µM in test [16]. Further, the concentration for half-maximal inhibition (IC50) in the test with MCF7 came to 832 µM; in the test on HT-29 it was 689 µM; with WI-38, 351 µM; with HepG2, 858 µM; with HeLa, 888 µM; with A549, 346 µM.

`CC[C@H](C)[C@H](NP(O)(=S)c1ccccc1)C(=O)O` (stereo not given in full): the T1/2 in [1] was 4.17 min; in test [3], 2.72 min; in [4], 2.04 min; in test [5], 4.04 min; in [8], 2.87 min; in test [9], 1.53 min. For the same molecule, the T1/2 in test [11] was 2.91 min; in [14], 3.65 min. The Cmax in test [2] turned out to be 123 µM; in test [6], 117 µM; in test [7], 119 µM; in test [10] it was 123 µM; in test [12], 123 µM; in test [13], 122 µM. For the same molecule, the Cmax in [15] and in [16] was 117 µM throughout. For the same molecule, the 50% inhibitory concentration (IC50) with MCF7 was 601 µM; in the test with HT-29, 782 µM; in the test with WI-38, 658 µM; in the test with HepG2, 604 µM; with HeLa, 972 µM; in the test on A549 it was 236 µM.

On to `CC(C)C[C@H](NP(O)(=S)c1ccccc1)C(=O)O` (stereo not given in full), for which the T1/2 in [1] was found to be 3.59 min; in test [3], 2.75 min; in test [4], 2.65 min; in test [5], 4.44 min; in test [8], 3.25 min; in test [9], 2.04 min. Also, the T1/2 is 2.83 min in test [11] and 3.72 min in test [14]. Further, the Cmax in test [2] came to 118 µM; in test [6], 112 µM; in test [7] it was 113 µM; in test [10] it was 118 µM; in [12], 119 µM; in test [13] it was 116 µM. Besides, the Cmax came to 112 µM in test [15] and 111 µM in test [16]. For the same molecule, the concentration for half-maximal inhibition (IC50) came to 643 µM in the test on MCF7; 756 µM in the test on HT-29; 438 µM in the test on WI-38; 415 µM in the test with HepG2; 835 µM in the test with HeLa; 273 µM with A549.

For the molecule `CSCC[C@H](NP(O)(=S)c1ccccc1)C(=O)O` (stereo not given in full), the T1/2 in test [1] worked out at 3.55 min; in test [3] it was 2.44 min; in [4], 2.68 min; in test [5], 4.26 min; in [8], 3.64 min; in test [9], 2.2 min. Besides, the T1/2 was 2.83 min in test [11] and 3.32 min in test [14]. Moreover, the Cmax in test [2] was 120 µM; in [6], 113 µM; in test [7], 114 µM; in [10], 120 µM; in test [12], 120 µM; in test [13] it was 118 µM. Moreover, the Cmax in test [15] was determined as 112 µM; in test [16], 113 µM. Moreover, the 50% inhibitory concentration (IC50) is 671 µM with MCF7; 826 µM with HT-29; 546 µM in the test on WI-38; 286 µM with HepG2; 919 µM in the test on HeLa; 309 µM with A549.

As to `O=c1[nH]cc(F)c(=O)[nH]1` [FLUOROURACIL], the IC50 in the test on MCF7 worked out at 136 µM; with HT-29 it was 146 µM; with WI-38, 202 µM; in the test with HepG2 it was 112 µM; in the test with HeLa, 120 µM; in the test with A549, 104 µM.

Take `S=P1(c2ccccc2)NCCCN1`: the T1/2 is 28.4 min in test [1]; 29.6 min in test [3]; 29.2 min in test [4]; 29 min in test [5]; 29.8 min in test [8]; 27.8 min in test [9]. Further, the T1/2 in test [11] is 27.1 min; in test [14] it was 27.5 min. Also, the IC50 stood at 850 µM in the test on MCF7; 600 µM in the test with HT-29; 381 µM in the test with WI-38; 801 µM in the test on HepG2; 793 µM in the test with HeLa; 876 µM in the test on A549. Besides, the Cmax in test [6] amounted to 27.2 µM; in test [7], 27 µM; in test [10], 35.5 µM; in test [12], 35.7 µM; in [13], 35.7 µM; in test [15], 27.2 µM. In addition, the Cmax in test [16] was 27.1 µM.

On to `S=P1(c2ccccc2)OCC2CCCN21` (stereo not given), for which the T1/2 in [1] was found to be 27.5 min; in [3] it was 28.6 min; in test [4], 29.9 min; in [5], 29.2 min; in test [8], 28.2 min; in test [9] it was 27.8 min. In addition, the T1/2 in test [11] stood at 28.9 min; in test [14], 27.3 min. Besides, the Cmax stood at 28.2 µM in test [2]; 27.1 µM in [6]; 27.1 µM in test [7]; 36.8 µM in test [10]; 36.2 µM in test [12]; 33.7 µM in test [13]. In addition, the results for the Cmax in [15] and in test [16] were 26.9 µM and 27.1 µM, respectively. Besides, the IC50 with MCF7 was found to be 920 µM; in the test on HT-29, 636 µM; with WI-38, 503 µM; in the test with HepG2 it was 531 µM; in the test on HeLa, 984 µM.
